From ChEMBL document CHEMBL3045489, “Synthesis, fungicidal activity, and QSAR of a series of 2-dichlorophenyl-3-triazolylpropyl ethers” (J Agric Food Chem, 2000)
Converted amounts (≈) assume the structure as drawn.

Experiments:
[1] = system: Uromyces appendiculatus; test: Fungicidal activity against Uromyces appendiculatus inoculated in Phaseolus vulgaris placed in growth room after 24 hr incubation assessed as direct protection after 6 to 10 days; assay type: functional
Outline: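 Bean plants grown at 22 ± 1 °C, 80 ± 10% RH. Compound in acetone/water (1:4 v/v) with Tween 20 (0.4 mg mL-1) was sprayed on leaves until moist at 100 to 0.001 mg L-1. One day later leaves were inoculated with U. appendiculatus uredospores (1 × 10^5 spores mL-1), held 24 h at 22 ± 2 °C and 100% RH, then moved to the growth room. Scored at 6, 8 and 10 days as MIC.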

[2] = system: Pyrenophora teres; test: Antifungal activity against Pyrenophora teres assessed as inhibition of radial growth on potato dextrose; assay type: functional, organism-based
[3] = system: Fusarium graminearum; test: Antifungal activity against Fusarium graminearum assessed as inhibition of radial growth on potato dextrose; assay type: functional, organism-based
Outline: (§1)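 Radial growth inhibition on potato dextrose or Czapek agar across 100-0.1 mg L-1. ED50 calculated for each compound.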

[4] = system: Podosphaera fuliginea; test: Fungicidal activity against Podosphaera fuliginea inoculated in […] placed in growth room after 24 hr incubation assessed as direct protection after 6 to 10 days; assay type: functional
[5] = system: Botrytis cinerea; test: Antifungal activity against Botryotinia fuckelianaassessed as inhibition of radial growth on potato dextrose; assay type: functional, organism-based; outline: as §1
[6] = system: Cercospora beticola; test: Antifungal activity against Cercospora beticola assessed as inhibition of radial growth on potato dextrose; assay type: functional, organism-based; outline: as §1
[7] = system: Bipolaris maydis; test: Antifungal activity against Cochliobolus heterostrophus assessed as inhibition of radial growth on potato dextrose; assay type: functional, organism-based; outline: as §1
[8] = system: Ustilago maydis; test: Antifungal activity against Ustilago maydis assessed as inhibition of radial growth on potato dextrose; assay type: functional, organism-based; details: Mycosarcoma maydis
[9] = system: Oculimacula yallundae; test: Antifungal activity against Oculimacula yallundae assessed as inhibition of radial growth on potato dextrose; assay type: functional, organism-based; outline: as §1
[10] = system: Podosphaera fuliginea; test: Fungicidal activity against Podosphaera fuliginea inoculated in […] placed in growth room after 24 hr incubation assessed as disease cure after 24 hr of inoculation; assay type: functional

| SMILES | MIC [1] [µg/mL] | EC50 [2] [µg/mL] | EC50 [3] [µg/mL] | MIC [4] [µg/mL] | EC50 [5] [µg/mL] | EC50 [6] [µg/mL] | EC50 [7] [µg/mL] | EC50 [8] [µg/mL] | EC50 [9] [µg/mL] | MIC [10] [µg/mL] |
| --- | --- | --- | --- | --- | --- | --- | --- | --- | --- | --- |
| Clc1ccc(C(COCc2ccc3ccccc3c2)Cn2cncn2)c(Cl)c1 (racemic) | 120 (≈ 291 µM) | 0.25 (≈ 0.606 µM) | 130 (≈ 315 µM) | 50 (≈ 121 µM) | 2.8 (≈ 6.79 µM) | 0.23 (≈ 0.558 µM) | 0.15 (≈ 0.364 µM) | 0.18 (≈ 0.437 µM) | 1 (≈ 2.43 µM) | – |
| Clc1ccc(C(COCc2ccc(-c3ccccc3)cc2)Cn2cncn2)c(Cl)c1 (racemic) | 28 (≈ 63.9 µM) | 0.55 (≈ 1.25 µM) | > 200 | 10 (≈ 22.8 µM) | 2.8 (≈ 6.39 µM) | 0.18 (≈ 0.411 µM) | 0.18 (≈ 0.411 µM) | 0.03 (≈ 0.0684 µM) | 0.5 (≈ 1.14 µM) | 6 (≈ 13.7 µM) |
| Clc1ccc(C(COCc2cccc(Oc3ccccc3)c2)Cn2cncn2)c(Cl)c1 (racemic) | 50 (≈ 110 µM) | 0.85 (≈ 1.87 µM) | > 200 | 12 (≈ 26.4 µM) | 8 (≈ 17.6 µM) | 0.14 (≈ 0.308 µM) | 150 (≈ 330 µM) | 0.16 (≈ 0.352 µM) | 5 (≈ 11 µM) | – |
| Clc1ccc(C(COCc2ccc(OCc3ccccc3)cc2)Cn2cncn2)c(Cl)c1 (racemic) | 35 (≈ 74.7 µM) | 0.22 (≈ 0.47 µM) | > 200 | 10 (≈ 21.4 µM) | 3.5 (≈ 7.47 µM) | 0.2 (≈ 0.427 µM) | 0.15 (≈ 0.32 µM) | 0.14 (≈ 0.299 µM) | 0.5 (≈ 1.07 µM) | – |
| Clc1ccc(C(COCc2ccc(OCc3cccc(OCc4ccccc4)c3)cc2)Cn2cncn2)c(Cl)c1 (racemic) | 140 (≈ 244 µM) | 1.3 (≈ 2.26 µM) | > 200 | – | 25 (≈ 43.5 µM) | 0.9 (≈ 1.57 µM) | – | 0.2 (≈ 0.348 µM) | 1.8 (≈ 3.13 µM) | – |
| Clc1ccc(C(COCc2ccc(OCc3ccc(OCc4ccccc4)cc3)cc2)Cn2cncn2)c(Cl)c1 (racemic) | > 100 | 0.2 (≈ 0.348 µM) | > 200 | – | 100 (≈ 174 µM) | 0.18 (≈ 0.313 µM) | – | 0.2 (≈ 0.348 µM) | 0.16 (≈ 0.278 µM) | – |
| Clc1ccc(C(COCc2cccs2)Cn2cncn2)c(Cl)c1 (racemic) | 200 (≈ 543 µM) | 0.7 (≈ 1.9 µM) | 1.5 (≈ 4.07 µM) | 100 (≈ 272 µM) | 2 (≈ 5.43 µM) | 0.2 (≈ 0.543 µM) | 0.2 (≈ 0.543 µM) | 0.1 (≈ 0.272 µM) | 1.2 (≈ 3.26 µM) | – |
| C=C(C)COCC(Cn1cncn1)c1ccc(Cl)cc1Cl (racemic) | 150 (≈ 460 µM) | 0.75 (≈ 2.3 µM) | 13 (≈ 39.8 µM) | 50 (≈ 153 µM) | 1.2 (≈ 3.68 µM) | 0.15 (≈ 0.46 µM) | 0.1 (≈ 0.307 µM) | 0.25 (≈ 0.766 µM) | 0.5 (≈ 1.53 µM) | – |
| CC(C)=CCOCC(Cn1cncn1)c1ccc(Cl)cc1Cl (racemic) | 160 (≈ 470 µM) | 0.5 (≈ 1.47 µM) | 40 (≈ 118 µM) | 100 (≈ 294 µM) | 0.9 (≈ 2.65 µM) | 0.18 (≈ 0.529 µM) | 0.13 (≈ 0.382 µM) | 0.22 (≈ 0.647 µM) | 1 (≈ 2.94 µM) | – |
| C=C(Cl)COCC(Cn1cncn1)c1ccc(Cl)cc1Cl (racemic) | > 100 | 2 (≈ 5.77 µM) | 12 (≈ 34.6 µM) | – | 0.8 (≈ 2.31 µM) | 0.23 (≈ 0.664 µM) | – | 0.5 (≈ 1.44 µM) | 0.5 (≈ 1.44 µM) | – |
| Clc1ccc(C(COC/C=C/c2ccccc2)Cn2cncn2)c(Cl)c1 (racemic) | 140 (≈ 361 µM) | 0.47 (≈ 1.21 µM) | 40 (≈ 103 µM) | 10 (≈ 25.8 µM) | 3 (≈ 7.73 µM) | 0.2 (≈ 0.515 µM) | 0.18 (≈ 0.464 µM) | 0.1 (≈ 0.258 µM) | 1.3 (≈ 3.35 µM) | – |
| Clc1ccc(C(COCCCc2ccccc2)Cn2cncn2)c(Cl)c1 (racemic) | 200 (≈ 512 µM) | 1.3 (≈ 3.33 µM) | 18 (≈ 46.1 µM) | 100 (≈ 256 µM) | 2.3 (≈ 5.89 µM) | 0.18 (≈ 0.461 µM) | 0.19 (≈ 0.487 µM) | 0.15 (≈ 0.384 µM) | 2.3 (≈ 5.89 µM) | – |
| N#CCCOCC(Cn1cncn1)c1ccc(Cl)cc1Cl (racemic) | 250 (≈ 769 µM) | 32 (≈ 98.4 µM) | 32 (≈ 98.4 µM) | 60 (≈ 185 µM) | 18 (≈ 55.4 µM) | 4 (≈ 12.3 µM) | 8.5 (≈ 26.1 µM) | 4 (≈ 12.3 µM) | 20 (≈ 61.5 µM) | – |
